Measurements: ChEMBL document CHEMBL1250432, “Pteridine-sulfonamide conjugates as dual inhibitors of carbonic anhydrases and dihydrofolate reductase with potential antitumor activity” (Bioorg Med Chem, 2010)
Active and inactive are the calls of the source. The rule behind the calls is not given here.

Experiments:
Carbonic anhydrase 9 = Carbonic anhydrase 9 (Homo sapiens, UniProt Q16790); assay: Inhibition of human recombinant carbonic anhydrase 9 after 15 mins by stopped flow CO2 hydration assay
Dihydrofolate reductase = Dihydrofolate reductase (Lactobacillus casei, UniProt P00381); assay: Inhibition of Lactobacillus casei DHFR by spectrophotometric analysis; design: species or system Lacticaseibacillus casei
Dihydrofolate reductase, sequence (P00381 whole entry): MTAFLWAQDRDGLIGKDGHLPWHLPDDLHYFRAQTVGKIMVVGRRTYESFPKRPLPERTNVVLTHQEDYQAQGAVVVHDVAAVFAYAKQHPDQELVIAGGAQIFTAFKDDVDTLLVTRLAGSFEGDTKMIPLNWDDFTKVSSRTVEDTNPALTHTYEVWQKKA

PC-3 = assay: Antiproliferative activity against human PC3 cells after 72 hrs by MTT assay; assay type: functional, cell-based; conditions: PC-3, 72 h
Summary of the method: (§1)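 A549 (ATCC) and PC3 cells kept in RPMI-1640 with 10% heat-inactivated FBS, 2 mM glutamine and 1 mM sodium pyruvate at 37 °C in humidified 5% CO2. Seeded at about 5000 cells/well and exposed continuously for 72 h to a range of inhibitor concentrations, with MTX as control. Viability read by MTT assay; IC50 reported.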

[1] = biological target: Dihydrofolate reductase (Lactobacillus casei) (UniProt P00381); assay: Inhibition of Lactobacillus casei DHFR at 0.5 mM by spectrophotometric analysis; conditions: Lacticaseibacillus casei
Dihydrofolate reductase (Lactobacillus casei), sequence (P00381 whole entry): as above
Summary of the method: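 L. casei DHFR activity followed spectrophotometrically as the fall in absorbance at 340 nm from NADPH oxidation, with and without inhibitor, at 30 °C. Inhibitor tested at 0.5 mM, the highest concentration used.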

A549 = assay: Antiproliferative activity against human A549 cells after 72 hrs by MTT assay; assay type: functional, cell-based; conditions: A549, 72 h; summary of the method: as §1

Row | Structure (SMILES) | Ki (Carbonic anhydrase 9) [µM] | IC50 (Dihydrofolate reductase) [µM] | IC50 (PC-3) [µM] | inhibition [1] | IC50 (A549) [µM]
1 | CN(Cc1cnc2nc(N)nc(N)c2n1)c1ccc(C(=O)NCCc2ccc(S(N)(=O)=O)cc2)cc1 | 0.0037 | 1.8 | 500 |  | 
2 | Nc1nc(N)c2nc(CNCCc3ccc(S(N)(=O)=O)cc3)cnc2n1 |  |  | 300 | inactive | 
3 | Nc1nc(N)c2nc(CNc3ccc(C(=O)NCCc4ccc(S(N)(=O)=O)cc4)cc3)cnc2n1 | 0.0025 | 20 | 400 |  | 2000
4 | Nc1nc(N)c2nc(CNCCc3ccc(S(=O)(=O)O)cc3)cnc2n1 | > 1 |  | 460 | inactive | 
5 | Nc1nc(N)c2nc(CNc3ccc(S(=O)(=O)O)cc3)cnc2n1 | > 1 | 2 | 500 |  | 
6 | Nc1nc(N)c2nc(CNc3ccc(C(=O)NCCc4ccc(S(=O)(=O)O)cc4)cc3)cnc2n1 | > 1 | 1.3 | 500 |  | 
7 | CN(Cc1cnc2nc(N)nc(N)c2n1)c1ccc(C(=O)N[C@@H](CCC(=O)O)C(=O)O)cc1 [METHOTREXATE] |  |  | 0.001 |  | 0.005
8 | Nc1nc(N)c2nc(CNc3ccc(S(N)(=O)=O)cc3)cnc2n1 | 0.0021 | 2.5 | 550 |  | 
